This is an account of results in ChEMBL document CHEMBL4017514, “Discovery of Novel Macrocyclic Hedgehog Pathway Inhibitors Acting by Suppressing the Gli-Mediated Transcription” (J Med Chem, 2017).

The source made the active and inactive calls. No cut-off for these calls is given here.

Holding throughout (assay type): cell-based
Experiment [1] is described as follows: Inhibition of hedgehog signaling pathway in mouse Light2 cells in Shh conditioned medium by Gli-luciferase reporter gene assay. Summed up:
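Light II cells (NIH-3T3 stably transfected with Gli-responsive firefly luciferase and Renilla expression vector) stimulated with ShhN conditioned medium. This medium was collected from ShhN-transfected HEK293 cells kept in 0.1% FBS. Firefly luciferase normalized to Renilla. IC50 given as mean ± SD (nM) from three separate experiments.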
In general terms: In a reporter assay the amount or activity of a reporter protein is the signal.

For experiment [2], the species on record is Mus musculus. Kind of experiment: Inhibition of hedgehog signaling pathway in mouse Light2 cells in Shh conditioned medium at 1 uM by Gli-luciferase reporter gene assay relative to control.
The species named for experiment [3] is Homo sapiens. Kind of experiment: Inhibition of TNFalpha-induced NFkappaB activation in HEK293 cells at 20 uM after 24 hrs by dual luciferase reporter gene assay. Conditions: 1 uM, in the assay text read “1 uM” for “20 uM”. Summed up: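 HEK293 cells carrying NF-κB firefly reporter plus Renilla, stimulated with TNF-α and treated for 24 h. Cells lysed for dual luciferase assay, firefly signal normalized to Renilla. Data given as mean ± SD.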

The species entered for experiment [4] is Mus musculus. Kind of experiment: Inhibition of hedgehog signaling pathway in mouse NIH/3T3 cells harboring sufu shRNA assessed as downregulation of Gli1 mRNA expression at 1 uM by RT-qPCR analysis. Summed up: (§1)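 Sufu expression in NIH-3T3 cells was reduced by lentivirus carrying Sufu shRNA. Knockdown was checked by immunoblot of Sufu, with GAPDH as loading control, in lysates made in Tris pH 7.4/NaCl/NP-40 buffer with protease and phosphatase inhibitors. Gli1 and ptch1 mRNA were then measured in the knockdown cells by RT-qPCR.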
(In qPCR the cycle at which signal appears reflects the starting amount.)

Experiment [5] is filed under the species Mus musculus. Kind of experiment: Inhibition of hedgehog signaling pathway in mouse NIH/3T3 cells harboring sufu shRNA assessed as downregulation of ptch1 mRNA expression at 1 uM by RT-qPCR analysis. Put shortly: as §1
The species entered for experiment [6] is Homo sapiens. Put plainly: Inhibition of PGE2-stimulated TCF/LEF activity in human LS174T cells at 20 uM measured after 6 hrs by dual luciferase reporter gene assay. Summed up: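 LS174T cells carrying TCF/LEF reporter, stimulated with PGE2 and treated for 6 h. Dual luciferase read-out, firefly normalized to Renilla. Data given as mean ± SD.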

For the compound `O=C(Nc1cccc2c1OCC1CN(S(=O)(=O)c3ccc(Cl)s3)CCN1C2=O)C1CC1` (stereo not given), in experiment [1] (Mus musculus), half-maximal inhibition (IC50) required 482 nM. Besides, the inhibition in the experiment listed under Mus musculus [2] was determined as 80%.

The compound `O=C(Nc1cccc2c1OCC1CN(S(=O)(=O)c3ccc(Cl)cc3)CCN1C2=O)C1CC1` (stereo not given) gave an IC50 in experiment [1] (Mus musculus) of more than 1000 nM. In the experiment listed under Mus musculus [2], the inhibition was 35%.

The compound `Cn1ccc(S(=O)(=O)N2CCN3C(=O)c4cccc(NC(=O)C5CC5)c4OCC3C2)n1` (stereo not given) displayed an IC50 in experiment [1] (Mus musculus) of more than 1000 nM. The inhibition in the experiment filed under Mus musculus [2] worked out at 58%.

In experiment [1] (Mus musculus), `COc1ccc(CN2C[C@H]3CN(S(=O)(=O)c4ccc(Cl)cc4)CC[C@H]3Oc3c(NC(=O)C4CC4)cccc3C2=O)cc1` yielded an IC50 of 200 nM. Also, in the experiment filed under Mus musculus [2], the inhibition was 92%.

For the compound `C[C@H](CO)N1CC2CCN(S(=O)(=O)c3ccc(Cl)cc3)CC2Oc2c(NC(=O)C3CC3)cccc2C1=O` (stereo not given in full) [listing 1 of 2 here], the IC50 in experiment [1] (Mus musculus) was more than 1000 nM.

The compound `COc1ccc(CN2C[C@@H]3CN(S(=O)(=O)c4ccc(Cl)cc4)CC[C@@H]3Oc3c(NC(=O)C4CC4)cccc3C2=O)cc1` [listing 1 of 2 here] displayed an IC50 in experiment [1] of 12 nM.

As to `COc1ccc(CN2C[C@@H]3CN(S(=O)(=O)c4ccc(Cl)cc4)CC[C@@H]3Oc3c(NC(=O)C4CC4)cccc3C2=O)cc1` [listing 2 of 2 here], the inhibition in the experiment filed under Mus musculus [2] turned out to be 117%.

Regarding `C[C@H](CO)N1CC2CCN(S(=O)(=O)c3ccc(Cl)cc3)CC2Oc2c(NC(=O)C3CC3)cccc2C1=O` (stereo not given in full) [listing 2 of 2 here], in the experiment listed under Mus musculus [2], the inhibition was determined as 34%.

For `Cc1ccc(S(=O)(=O)/C=C/C#N)cc1`, in the experiment filed under Homo sapiens [3], the inhibition result was “Active”.

`Cc1sc2c(c1C)C(c1ccc(Cl)cc1)=N[C@@H](CC(=O)OC(C)(C)C)c1nnc(C)n1-2`: the inhibition entry in the experiment listed under Mus musculus [4] and in the experiment filed under Mus musculus [5] was “Active” each time.

Take `O=S(=O)(NCCNC/C=C/c1ccc(Br)cc1)c1cccc2cnccc12`: the inhibition result in the experiment listed under Homo sapiens [6] is “Active”.

Consider `COc1ccc(CN2C[C@@H]3CN(S(=O)(=O)c4ccn(C)n4)CC[C@@H]3Oc3c(NC(=O)C4CC4)cccc3C2=O)cc1` (racemic), for which, in experiment [1] (Mus musculus), the IC50 is 145 nM. For the same compound, the inhibition in the experiment filed under Mus musculus [2] stood at 87%.

`O=C(Nc1cccc2c1O[C@H]1CN(S(=O)(=O)c3ccc(Cl)cc3)CC[C@H]1CN(CCO)C2=O)C1CC1` (racemic) displayed a half-maximal inhibitory concentration (IC50) in experiment [1] (Mus musculus) of more than 1000 nM. Also, the inhibition in the experiment listed under Mus musculus [2] stood at 25%.

The compound `COc1ccc(CN2C[C@@H]3CCN(S(C)(=O)=O)C[C@@H]3Oc3c(NC(=O)C4CC4)cccc3C2=O)cc1` (racemic) yielded an IC50 in experiment [1] (Mus musculus) of more than 1000 nM. Further, the inhibition in the experiment listed under Mus musculus [2] was found to be 45%.

For `COc1ccc(CN2C[C@@H]3CCN(S(=O)(=O)c4ccc(NC(C)=O)cc4)C[C@@H]3Oc3c(NC(=O)C4CC4)cccc3C2=O)cc1` (racemic), the IC50 in experiment [1] (Mus musculus) is 42 nM. In addition, the inhibition in the experiment listed under Mus musculus [2] was 105%.

In experiment [1] (Mus musculus), `O=C(Nc1cccc2c1O[C@H]1CN(S(=O)(=O)c3ccc(Cl)cc3)CC[C@H]1CN(Cc1cccnc1)C2=O)C1CC1` (racemic) registered an IC50 of more than 1000 nM. Besides, in the experiment filed under Mus musculus [2], the inhibition is 28%.

In turn, `COc1ccc(CN2CC3CN(S(=O)(=O)c4ccc(Cl)cc4Cl)CCC3Oc3c(NC(=O)C4CC4)cccc3C2=O)cc1` (racemic) had an IC50 in experiment [1] (Mus musculus) of 33 nM. In addition, in the experiment filed under Mus musculus [2], the inhibition was 107%.

In experiment [1] (Mus musculus), `COc1ccc(CN2C[C@@H]3CCN(S(=O)(=O)C4CCCCC4)C[C@@H]3Oc3c(NC(=O)C4CC4)cccc3C2=O)cc1` (racemic) registered an IC50 of more than 1000 nM. Besides, in the experiment listed under Mus musculus [2], the inhibition is 42%.

In turn, `O=C(Nc1cccc2c1O[C@H]1CN(S(=O)(=O)c3ccc(Cl)cc3)CC[C@H]1CN(CCO)C2=O)C1CCCCC1` (racemic) gave an IC50 in experiment [1] (Mus musculus) of more than 1000 nM. Besides, in the experiment filed under Mus musculus [2], the inhibition was 32%.

Take `COc1ccc(CN2C[C@@H]3CCN(S(=O)(=O)c4ccc(Cl)cc4)C[C@@H]3Oc3c(NC(=O)C4CC4)cccc3C2=O)cc1` (racemic): in experiment [1] (Mus musculus), the IC50 came to 304 nM. The inhibition in the experiment filed under Mus musculus [2] is 97%.

Regarding `CN1CCC(N2C[C@@H]3CCN(S(=O)(=O)c4ccc(Cl)cc4)C[C@@H]3Oc3c(NC(=O)C4CC4)cccc3C2=O)CC1` (racemic), the IC50 in experiment [1] (Mus musculus) was determined as 344 nM. The inhibition in the experiment listed under Mus musculus [2] is 61%.

In experiment [1] (Mus musculus), `COc1ccc(CN2C[C@@H]3CCN(S(=O)(=O)c4ccc(Cl)s4)C[C@@H]3Oc3c(NC(=O)C4CC4)cccc3C2=O)cc1` (racemic) had an IC50 of 167 nM. In addition, the inhibition in the experiment listed under Mus musculus [2] was determined as 113%.

With `COc1ccc(CN2C[C@@H]3CCN(S(=O)(=O)c4ccc(Cl)cc4)C[C@@H]3Oc3ccc(NC(=O)C4CC4)cc3CC2=O)cc1` (racemic), the IC50 in experiment [1] (Mus musculus) was 502 nM. Moreover, in the experiment filed under Mus musculus [2], the inhibition came out at 60%.

In experiment [1] (Mus musculus), `COc1ccc(CN2C[C@@H]3CCN(C(=O)Nc4ccc(C(F)(F)F)cc4)C[C@@H]3Oc3c(NC(=O)C4CC4)cccc3C2=O)cc1` (racemic) yielded an IC50 of 292 nM. In addition, the inhibition in the experiment listed under Mus musculus [2] was determined as 100%.

As to `COc1ccc(CN2C[C@@H]3CN(S(=O)(=O)c4ccc(Cl)cc4)CC[C@@H]3Oc3ccc(NC(=O)C4CC4)cc3CC2=O)cc1` (racemic), in experiment [1] (Mus musculus), the half-inhibitory concentration (IC50) is more than 1000 nM. Also, the inhibition in the experiment listed under Mus musculus [2] was determined as 36%.

Take `COc1ccc(CN2C[C@@H]3CCN(S(=O)(=O)N4CCN(C)CC4)C[C@@H]3Oc3c(NC(=O)C4CC4)cccc3C2=O)cc1` (racemic): the IC50 in experiment [1] (Mus musculus) was more than 1000 nM. Moreover, the inhibition in the experiment filed under Mus musculus [2] worked out at 45%.

In the case of `COc1ccc(CN2C[C@@H]3CN(S(=O)(=O)c4ccc(Cl)s4)CC[C@@H]3Oc3c(NC(=O)C4CC4)cccc3C2=O)cc1` (racemic), it took 46 nM to reach half-maximal inhibition in experiment [1] (Mus musculus) (IC50). In addition, the inhibition in the experiment listed under Mus musculus [2] stood at 108%.

Compound `COc1ccc(CN2CC3CN(C(=O)Nc4ccc(C(F)(F)F)cc4)CCC3Oc3c(NC(=O)C4CC4)cccc3C2=O)cc1` (racemic) showed an IC50 in experiment [1] (Mus musculus) of more than 1000 nM. Further, the inhibition in the experiment listed under Mus musculus [2] was determined as 68%.

On to `COc1ccc(CN2CC3CN(S(=O)(=O)c4ccc(NC(C)=O)cc4)CCC3Oc3c(NC(=O)C4CC4)cccc3C2=O)cc1` (racemic), for which half-maximal inhibition in experiment [1] (Mus musculus) (IC50) was put at 773 nM. Further, the inhibition in the experiment filed under Mus musculus [2] is 82%.

For `COc1ccc(CN2C[C@@H]3CCN(S(=O)(=O)c4ccn(C)n4)C[C@@H]3Oc3ccc(NC(=O)C4CC4)cc3CC2=O)cc1` (racemic), the IC50 in experiment [1] (Mus musculus) was more than 1000 nM. Also, in the experiment filed under Mus musculus [2], the inhibition is 16%.

Take `COc1ccc(CN2C[C@@H]3CCN(S(=O)(=O)c4ccc(OC)c(OC)c4)C[C@@H]3Oc3c(NC(=O)C4CC4)cccc3C2=O)cc1` (racemic): the IC50 in experiment [1] (Mus musculus) is more than 1000 nM. For the same compound, the inhibition in the experiment listed under Mus musculus [2] came to 54%.

The compound `COc1ccc(CN2C[C@@H]3CCN(C(=O)c4ccc(Cl)cc4)C[C@@H]3Oc3c(NC(=O)C4CC4)cccc3C2=O)cc1` (racemic) displayed an IC50 in experiment [1] (Mus musculus) of more than 1000 nM. Further, the inhibition in the experiment filed under Mus musculus [2] amounted to 22%.

In experiment [1] (Mus musculus), `COc1ccc(CN2C[C@@H]3CN(S(=O)(=O)c4ccn(C)n4)CC[C@@H]3Oc3ccc(NC(=O)C4CC4)cc3CC2=O)cc1` (racemic) gave an IC50 of more than 1000 nM.

In experiment [1] (Mus musculus), `COc1ccc(CN2C[C@@H]3CCN(S(=O)(=O)c4ccn(C)n4)C[C@@H]3Oc3c(NC(=O)C4CC4)cccc3C2=O)cc1` (racemic) yielded an IC50 of 94 nM. Further, in the experiment filed under Mus musculus [2], the inhibition came out at 74%.

For `COc1ccc(CN2C[C@@H]3CN(S(=O)(=O)c4ccc(Cl)s4)CC[C@@H]3Oc3ccc(NC(=O)C4CC4)cc3CC2=O)cc1` (racemic), it took 1620 nM to reach half-maximal inhibition in experiment [1] (Mus musculus) (IC50). For the same compound, the inhibition in the experiment filed under Mus musculus [2] was 65%.

In the case of `COc1ccc(CN2C[C@@H]3CCN(S(=O)(=O)c4ccc(Cl)cc4Cl)C[C@@H]3Oc3c(NC(=O)C4CC4)cccc3C2=O)cc1` (racemic), in experiment [1] (Mus musculus), the IC50 amounted to 766 nM. Further, in the experiment filed under Mus musculus [2], the inhibition is 102%.

As for `COc1ccc(CN2C[C@@H]3CCN(C(=O)Nc4ccc(F)cc4F)C[C@@H]3Oc3c(NC(=O)C4CC4)cccc3C2=O)cc1` (racemic), the IC50 in experiment [1] (Mus musculus) turned out to be 26 nM. The inhibition in the experiment filed under Mus musculus [2] stood at 100%.

In experiment [1] (Mus musculus), `COc1ccc(CN2CC3CN(C(=O)Nc4ccc(F)cc4F)CCC3Oc3c(NC(=O)C4CC4)cccc3C2=O)cc1` (racemic) came in with an IC50 of 540 nM. In addition, the inhibition in the experiment filed under Mus musculus [2] was 87%.

For the compound `C[C@H](CO)N1CC2CCN(S(=O)(=O)c3ccc(Cl)cc3)CC2Oc2c(NC(=O)C3CC3)cccc2C1=O` (single isomer, unassigned; (+)), the inhibition in the experiment filed under Mus musculus [2] was found to be 40%.

Broadly, the IC50 is the concentration that inhibits the measured activity by half. Read a high IC50 as weaker potency. By inhibition is commonly meant the relative decrease from the control value, in per cent.
